Source: ChEMBL document CHEMBL3414478, “Activity of 2-aryl-2-(3-indolyl)acetohydroxamates against drug-resistant cancer cells” (J Med Chem, 2015)
Calls of active or inactive are those of the source. No cut-off for these calls is given here.

Columns and labels:
MCF7 = experiment: Antiproliferative activity against human MCF7 cells assessed as reduction in cell viability after 48 hrs by MTT assay; assay type: functional, cell-based; conditions: MCF7, 48 h
Procedure, shortened: (§1)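 MTT assay. HeLa and U87 cells were grown in DMEM + 10% FBS, and MCF-7 cells in RPMI + 10% FBS. Cells were seeded at 4 × 10³/well, grown 24 h, then exposed to 0.001–100 μM for 48 h. 0.1% DMSO was the negative control and 1 μM PAO the positive control. Quadruplicate wells, ≥2 repeats.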

HeLa = experiment: Antiproliferative activity against human HeLa cells assessed as reduction in cell viability after 48 hrs by MTT assay; assay type: functional, cell-based; procedure, shortened: as §1
U-87MG ATCC [1] = experiment: Antiproliferative activity against human U87 cells assessed as reduction in cell viability up to 100 uM after 48 hrs by MTT assay; assay type: functional, cell-based
Procedure, shortened: (§2)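 Cells (U87 in DMEM, A549 in RPMI with 10% heat-inactivated FBS) were seeded at 4 × 10³/well, grown 24 h, then exposed to 0.001–100 μM compound (DMSO stocks) for 48 h at 37 °C, 5% CO₂. Quadruplicates, repeated at least twice; 0.1% DMSO negative control, 1 μM PAO positive control.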

A549 = experiment: Antiproliferative activity against human A549 cells assessed as reduction in cell viability up to 100 uM after 48 hrs by MTT assay; assay type: functional, cell-based; procedure, shortened: as §2
[2] = Antiproliferative activity against human GBM 031810 cells assessed as reduction in cell viability after 48 hrs by MTT assay; assay type: functional; conditions: GBM 031810, 48 h
Procedure, shortened: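 Patient-derived glioblastoma neurosphere culture GBM 031810, kept in Neurobasal medium with B27, Glutamax, FGF-2 (20 ng/ml), EGF (20 ng/ml) and heparin; growth factors renewed twice weekly. GI50 is the average ± SD of three determinations.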

[3] = Antiproliferative activity against human U373 cells assessed as global growth ratio measured as cell growth at 25 uM after 24 hrs by Quantitative videomicroscopy relative to untreated control; assay type: functional, U-373MG ATCC; conditions: in the assay text read “after 72 hrs” for “after 24 hrs”
Procedure, shortened: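 U373 cells were grown in RPMI + 10% heat-inactivated FBS and followed by computer-assisted phase-contrast videomicroscopy with 25 μM compound. The global growth ratio is the mean cell count per image at 24, 48 or 72 h divided by the count at 0 h, then normalised to the same ratio in the untreated control.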

[4] = Cytotoxicity against human NHLF cells assessed as cell growth after 48 hrs by MTT assay; assay type: cell-based
Procedure, shortened: (§3)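 Normal fibroblasts (NHDF, NHLF) were grown in FGM-2 medium at 37 °C, 5% CO2, seeded at 4 × 10³/well and grown 24 h. Controls were 0.1% DMSO and 1 μM PAO. Quadruplicate wells, repeated at least twice.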

NHDF = experiment: Cytotoxicity against human NHDF cells assessed as cell growth after 48 hrs by MTT assay; assay type: cell-based; procedure, shortened: as §3
U-87MG ATCC [5] = experiment: Redifferentiation of human U87 cells assessed as nonmalignant state resembling reactive astrocyte/phenotype at 7 uM after 3 days; assay type: functional, cell-based; conditions: in the assay text read “33 days” for “3 days”
Procedure, shortened: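 U87 cells were plated at 5 × 10⁴/well in DMEM/10% FBS. Next day they were re-fed and dosed at final concentrations between 15 and 5 μM, with medium not replaced afterwards. Morphology was followed for several weeks (33-day treatment shown at 7 μM) against untreated cells.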

[6] = Antiproliferative activity against human U87 cells assessed as reduction in cell viability after 48 hrs by MTT assay; assay type: functional, U-87MG ATCC; conditions: U-87 MG; procedure, shortened: as §1

SMILES: CCOc1ccc(C(C(=O)NO)c2c(-c3ccc4ccccc4c3)[nH]c3ccccc23)cc1 (centres undefined)
- IC50 (MCF7): 8.5 µM
- IC50 (HeLa): 17.3 µM

SMILES: COc1ccc(-c2[nH]c3ccccc3c2C(C(=O)NO)c2ccccc2)cc1 (centres undefined)
- IC50 (MCF7): > 50 µM
- IC50 (HeLa): > 50 µM

SMILES: Cc1ccc2[nH]c(-c3ccc4ccccc4c3)c(C(C(=O)NO)c3ccccc3)c2c1 (centres undefined)
- IC50 (MCF7): > 50 µM
- IC50 (HeLa): > 50 µM

SMILES: COc1ccc(C(C(=O)NO)c2c(-c3ccc4ccccc4c3)[nH]c3ccccc23)cc1OC (centres undefined)
- IC50 (MCF7): 2.4 µM
- IC50 (HeLa): 26.9 µM

SMILES: O=C(NO)C(c1ccccc1)c1c(-c2ccccc2)[nH]c2ccccc12 (centres undefined)
- IC50 (MCF7): 31 µM
- IC50 (HeLa): 23 µM

SMILES: CCN(CC)c1ccc(C(C(=O)NO)c2c(-c3ccc4ccccc4c3)[nH]c3ccccc23)cc1 (centres undefined)
- IC50 (MCF7): 7.9 µM
- IC50 (HeLa): 4.1 µM

SMILES: COc1cc([C@@H]2c3cc4c(cc3[C@H](O)[C@H]3COC(=O)[C@H]23)OCO4)cc(OC)c1OC
- Activity (U-87MG ATCC [1]): inactive
- Activity (A549): inactive

SMILES: O=C(NO)C(c1ccccc1)c1c(-c2ccc3ccccc3c2)[nH]c2ccccc12 (centres undefined)
- IC50 (MCF7): 3.4 µM
- IC50 (HeLa): 3.6 µM
- GI50 [2]: 0.8 µM
- Activity [3]: 30%
- Activity [4]: Non-toxic
- Activity (NHDF): Non-toxic
- Activity (U-87MG ATCC [5]): Active

SMILES: CC(C)c1ccc(C(C(=O)NO)c2c(-c3ccc4ccccc4c3)[nH]c3ccccc23)cc1 (centres undefined)
- GI50 [6]: 5 µM
- IC50 (MCF7): 1.4 µM
- IC50 (HeLa): 0.68 µM
- GI50 [2]: 3.4 µM

SMILES: CN(C)c1ccc(C(C(=O)NO)c2c(-c3ccc4ccccc4c3)[nH]c3ccccc23)cc1 (centres undefined)
- IC50 (MCF7): 1.1 µM
- IC50 (HeLa): 0.6 µM
- GI50 [2]: 5.6 µM
- Activity [4]: Non-toxic
- Activity (NHDF): Non-toxic

SMILES: COc1ccc2[nH]c(-c3ccc4ccccc4c3)c(C(C(=O)NO)c3ccccc3)c2c1 (centres undefined)
- IC50 (MCF7): > 50 µM
- IC50 (HeLa): > 50 µM

SMILES: CCC(C)n1c(-c2ccc3ccccc3c2)c(C(C(=O)NO)c2ccccc2)c2ccccc21 (centres undefined)
- IC50 (MCF7): 9.3 µM
- IC50 (HeLa): 9.8 µM

SMILES: Cn1nnc2c(C(N)=O)ncn2c1=O [TEMOZOLOMIDE]
- GI50 [2]: > 1000 µM

SMILES: Cc1ccc(C(C(=O)NO)c2c(-c3ccc4ccccc4c3)[nH]c3ccccc23)cc1C (centres undefined)
- IC50 (MCF7): 2.5 µM
- IC50 (HeLa): 2.7 µM

SMILES: O=C(NO)C(c1ccc(Cl)c(Cl)c1)c1c(-c2ccc3ccccc3c2)[nH]c2ccccc12 (centres undefined)
- IC50 (MCF7): 12.2 µM
- IC50 (HeLa): 31.7 µM

SMILES: O=C(NO)C(c1ccc([N+](=O)[O-])cc1)c1c(-c2ccccc2)[nH]c2ccccc12 (centres undefined)
- IC50 (MCF7): > 50 µM
- IC50 (HeLa): > 50 µM

SMILES: O=C(NO)C(c1ccccc1Cl)c1c(-c2ccc3ccccc3c2)[nH]c2ccccc12 (centres undefined)
- IC50 (MCF7): 4.9 µM
- IC50 (HeLa): 31 µM

SMILES: CC(=O)O[C@H]1C(=O)[C@@]2(C)[C@H]([C@H](OC(=O)c3ccccc3)[C@]3(O)C[C@H](OC(=O)[C@H](O)[C@@H](NC(=O)c4ccccc4)c4ccccc4)C(C)=C1C3(C)C)[C@]1(OC(C)=O)CO[C@@H]1C[C@@H]2O
- Activity (U-87MG ATCC [1]): inactive
- Activity (A549): inactive

SMILES: O=C(NO)C(c1ccccc1)c1c(-c2ccc3ccccc3c2)n(Cc2ccccc2)c2ccccc12 (centres undefined)
- IC50 (MCF7): 5.5 µM
- IC50 (HeLa): 5.4 µM

SMILES: Cn1c(-c2ccc3ccccc3c2)c(C(C(=O)NO)c2ccccc2Br)c2ccccc21 (centres undefined)
- IC50 (MCF7): 11.2 µM
- IC50 (HeLa): 24 µM

SMILES: Cc1ccc(C(C(=O)NO)c2c(-c3ccc4ccccc4c3)[nH]c3ccccc23)cc1 (centres undefined)
- IC50 (MCF7): 4.9 µM
- IC50 (HeLa): 6.3 µM

SMILES: O=C(NO)C(c1ccc(OC(F)(F)F)cc1)c1c(-c2ccc3ccccc3c2)[nH]c2ccccc12 (centres undefined)
- IC50 (MCF7): 10.2 µM
- IC50 (HeLa): 27.4 µM

SMILES: O=C(NO)C(c1ccccc1)c1c(-c2cccc3ccccc23)[nH]c2ccccc12 (centres undefined)
- IC50 (MCF7): 32 µM
- IC50 (HeLa): 25.7 µM

SMILES: Cn1c(-c2ccc3ccccc3c2)c(C(C(=O)NO)c2ccccc2)c2ccccc21 (centres undefined)
- IC50 (MCF7): 10 µM
- IC50 (HeLa): 19.7 µM

SMILES: Cn1c(-c2ccc3ccccc3c2)c(C(C(=O)NO)c2cccc(F)c2)c2ccccc21 (centres undefined)
- IC50 (MCF7): 25.7 µM
- IC50 (HeLa): 36.8 µM

SMILES: Cc1[nH]c2ccccc2c1C(C(=O)NO)c1ccccc1 (centres undefined)
- IC50 (MCF7): > 50 µM
- IC50 (HeLa): > 50 µM

SMILES: N#CC(c1ccccc1)c1c(-c2ccc3ccccc3c2)[nH]c2ccccc12 (centres undefined)
- IC50 (MCF7): 20.6 µM
- IC50 (HeLa): 17.4 µM

SMILES: CCCCn1c(-c2ccc3ccccc3c2)c(C(C(=O)NO)c2ccc(C(C)C)cc2)c2ccccc21 (centres undefined)
- IC50 (MCF7): 7.7 µM
- IC50 (HeLa): 6.6 µM

SMILES: O=C(NO)C(c1ccccc1Br)c1c(-c2ccc3ccccc3c2)[nH]c2ccccc12 (centres undefined)
- IC50 (MCF7): 2.7 µM
- IC50 (HeLa): 13 µM

SMILES: CCCCn1c(-c2ccc3ccccc3c2)c(C(C(=O)NO)c2ccccc2)c2ccccc21 (centres undefined)
- IC50 (MCF7): 7.8 µM
- IC50 (HeLa): 5.6 µM

SMILES: Cc1cccc(C(C(=O)NO)c2c(-c3ccc4ccccc4c3)[nH]c3ccccc23)c1 (centres undefined)
- IC50 (MCF7): 7.4 µM
- IC50 (HeLa): 6.9 µM

SMILES: O=C(NO)C(c1ccccc1)c1c(-c2ccccc2[N+](=O)[O-])[nH]c2ccccc12 (centres undefined)
- IC50 (MCF7): > 50 µM
- IC50 (HeLa): > 50 µM

SMILES: O=C(NO)C(c1ccc(F)cc1)c1c(-c2ccc3ccccc3c2)[nH]c2ccccc12 (centres undefined)
- IC50 (MCF7): 6.3 µM
- IC50 (HeLa): 18.2 µM

SMILES: NC(=O)C(c1ccccc1)c1c(-c2ccc3ccccc3c2)[nH]c2ccccc12 (centres undefined)
- IC50 (MCF7): 11.6 µM
- IC50 (HeLa): 9.3 µM

SMILES: O=C(NO)C(c1cccc(F)c1)c1c(-c2ccc3ccccc3c2)[nH]c2ccccc12 (centres undefined)
- IC50 (MCF7): 20.4 µM
- IC50 (HeLa): 32.9 µM
